The values below come from ChEMBL document CHEMBL4602706, “Natural Product Evodiamine with Borate Trigger Unit: Discovery of Potent Antitumor Agents against Colon Cancer” (ACS Med Chem Lett, 2020).

In test [1] the target is T1, DNA topoisomerase 1 (Homo sapiens) (UniProt P11387).
T1 sequence (whole entry): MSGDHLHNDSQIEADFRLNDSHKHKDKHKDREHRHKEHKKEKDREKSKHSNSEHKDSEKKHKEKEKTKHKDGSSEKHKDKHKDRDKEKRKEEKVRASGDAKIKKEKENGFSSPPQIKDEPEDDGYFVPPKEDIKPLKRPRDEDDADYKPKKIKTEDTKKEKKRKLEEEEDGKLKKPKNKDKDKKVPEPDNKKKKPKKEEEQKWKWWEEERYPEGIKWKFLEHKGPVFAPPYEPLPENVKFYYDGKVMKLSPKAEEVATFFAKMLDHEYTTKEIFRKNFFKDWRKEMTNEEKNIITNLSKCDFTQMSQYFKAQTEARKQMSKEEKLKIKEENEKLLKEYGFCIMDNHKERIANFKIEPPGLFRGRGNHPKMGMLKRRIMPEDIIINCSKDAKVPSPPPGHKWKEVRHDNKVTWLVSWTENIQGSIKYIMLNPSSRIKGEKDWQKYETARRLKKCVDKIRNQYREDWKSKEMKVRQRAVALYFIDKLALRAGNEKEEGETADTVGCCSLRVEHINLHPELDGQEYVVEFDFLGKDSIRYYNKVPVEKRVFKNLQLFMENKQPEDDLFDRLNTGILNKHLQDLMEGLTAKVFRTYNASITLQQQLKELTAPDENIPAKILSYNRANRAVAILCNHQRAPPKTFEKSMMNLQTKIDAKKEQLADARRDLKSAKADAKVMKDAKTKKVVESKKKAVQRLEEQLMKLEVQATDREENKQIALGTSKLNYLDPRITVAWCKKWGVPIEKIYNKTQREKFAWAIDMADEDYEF
Briefly: Inhibition of Top1 (unknown origin) at 500 uM using supercoiled pBR322 plasmid DNA as substrate incubated for 15 mins by PI staining based agarose gel electrophoresis analysis. An outline of the steps: (§1)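 Top1 inhibition tested at 500, 250 and 125 μM, and over 27.9 to 250 μM for selected compounds.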

Another test relates to HCT-116. Briefly: Antiproliferative activity against human HCT116 cells incubated for 72 hrs by CCK8 assay. The class given is functional, cell-based. The essentials:
(§2)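 HCT116, MCF-7 and A549 human cancer cell lines; antiproliferative activity read out by CCK8 assay. Evodiamine derivatives and camptothecin served as positive controls.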

For the next test, the system named is A549. As to the kind of experiment: Antiproliferative activity against human A549 cells incubated for 72 hrs by CCK8 assay. The class given is functional, cell-based. An outline of the steps: as §2
(Tetrazolium assays rely on reduction of a dye to a coloured formazan, in cell work by metabolically active cells.)

Test [2] has as its target T2, DNA topoisomerase II (Homo sapiens) (UniProt P11388+Q02880). As to the kind of experiment: Inhibition of Top2 (unknown origin) at 50 uM using supercoiled pBR322 plasmid DNA as substrate incubated for 30 mins by PI staining based agarose gel electrophoresis analysis. The test is classed as protein assay.
In another test the test system is MCF7. Briefly: Antiproliferative activity against human MCF7 cells incubated for 72 hrs by CCK8 assay. The class given is functional, cell-based. An outline of the steps: as §2
In test [3] the target is T1, DNA topoisomerase 1 (Homo sapiens). Briefly: Inhibition of Top1 (unknown origin) at 125 uM using supercoiled pBR322 plasmid DNA as substrate incubated for 15 mins by PI staining based agarose gel electrophoresis analysis. The essentials:
as §1

In test [4] the target is T2, DNA topoisomerase II (Homo sapiens). Briefly: Inhibition of Top2 (unknown origin) using supercoiled pBR322 plasmid as substrate incubated for 30 mins by PI staining based agarose gel electrophoresis analysis. The class given is protein assay.
The mark [5] stands for this setting: Homo sapiens, HCT-116, 72 h, read-out: IC50.
[6] abbreviates: Homo sapiens, A549, 72 h, read-out: IC50.
Setting [7] is: Homo sapiens, MCF7, 72 h, read-out: IC50.

SMILES strings stand for the structures. The source made the active and inactive calls. The calls are words filed in the database; no cut-off is given here.

Broadly, the IC50 is the concentration needed to halve the response being measured. For the compound `CN1c2ccccc2C(=O)N2CCc3c([nH]c4ccc(OC(=O)OCc5ccc(B6OC(C)(C)C(C)(C)O6)cc5)cc34)C21` (stereo not given), the inhibition result in test [1], in test [2] and in test [3] was “Active” in each case. The IC50 in the test with HCT-116 (setting [5]) was found to be 65 nM; with A549 (setting [6]), 100 nM; with MCF7 (setting [7]) it was 86 nM.
In the case of `CN1c2ccccc2C(=O)N2CCc3c([nH]c4ccc(O)cc34)C21` (stereo not given), in test [1], the inhibition entry was “Active”. Moreover, the IC50 in the test on HCT-116 (setting [5]) came out at 55 nM; with A549 (setting [6]) it was 84 nM; in the test with MCF7 (setting [7]) it was 270 nM.
Consider `CN1c2ccccc2C(=O)N2CCc3c(n(C(=O)OC(C)(C)C)c4ccc(OCc5ccc(B(O)O)cc5)cc34)C21` (stereo not given), for which the IC50 in the test with HCT-116 (setting [5]) is 520 nM; in the test on A549 (setting [6]), 7200 nM; in the test with MCF7 (setting [7]), 1580 nM.
In the case of `CN1c2ccc(F)cc2C(=O)N2CCc3c([nH]c4ccc(B5OC(C)(C)C(C)(C)O5)cc34)C21` (stereo not given), the 50% inhibitory concentration (IC50) was determined as 170 nM in the test on HCT-116 (setting [5]), 110 nM with A549 (setting [6]) and 960 nM in the test on MCF7 (setting [7]).
For the compound `COc1cc([C@@H]2c3cc4c(cc3[C@@H](O[C@@H]3O[C@@H]5CO[C@@H](C)O[C@H]5[C@H](O)[C@H]3O)[C@H]3COC(=O)[C@H]23)OCO4)cc(OC)c1O`, in test [4], the inhibition result is “Active”.
As to `CN1c2ccccc2C(=O)N2CCc3c([nH]c4ccc(OCc5ccc(B6OC(C)(C)C(C)(C)O6)cc5)cc34)C21` (stereo not given), the IC50 in the test on HCT-116 (setting [5]) was 100 nM; with A549 (setting [6]), 390 nM; in the test with MCF7 (setting [7]), 160 nM.
Consider `CN1c2ccc(F)cc2C(=O)N2CCc3c(n(C(=O)OC(C)(C)C)c4ccc(OCc5ccc(B6OC(C)(C)C(C)(C)O6)cc5)cc34)C21` (stereo not given), for which the IC50 turned out to be 2170 nM in the test with HCT-116 (setting [5]), 2230 nM with A549 (setting [6]) and 7850 nM in the test with MCF7 (setting [7]).
For `CN1c2ccccc2C(=O)N2CCc3c([nH]c4ccc(B(O)O)cc34)C21` (stereo not given), the inhibition result in test [1] is “Active”. In addition, the IC50 is 69 nM in the test on HCT-116 (setting [5]), 100 nM in the test with A549 (setting [6]) and 160 nM in the test on MCF7 (setting [7]).
For the compound `CC(=O)Oc1ccc(CCl)cc1`, the IC50 entry with HCT-116 (hct-116), in the test on A549 (a549) and with MCF7 (mcf7) was “Not Active” throughout.
`CN1c2ccccc2C(=O)N2CCc3c([nH]c4ccc(OCc5ccc(B(O)O)cc5)cc34)C21` (stereo not given): the inhibition entry in test [1], in test [2] and in test [3] was “Active” each time. The IC50 in the test with HCT-116 (setting [5]) amounted to 120 nM; in the test with A549 (setting [6]), 74 nM; in the test with MCF7 (setting [7]) it was 110 nM.
Consider `CN1c2ccccc2C(=O)N2CCc3c([nH]c4ccc(B5OC(C)(C)C(C)(C)O5)cc34)C21` (stereo not given), for which the 50% inhibitory concentration (IC50) stood at 220 nM in the test on HCT-116 (setting [5]), 170 nM with A549 (setting [6]) and 390 nM in the test with MCF7 (setting [7]).
As to `CN1c2ccccc2C(=O)N2CCc3c(n(C(=O)OC(C)(C)C)c4ccc(OCc5ccc(B6OC(C)(C)C(C)(C)O6)cc5)cc34)C21` (stereo not given), the results for the IC50 with HCT-116 (setting [5]), with A549 (setting [6]) and in the test with MCF7 (setting [7]) were 4180 nM, 3440 nM and 4130 nM, respectively.
In the case of `CN1c2ccc(F)cc2C(=O)N2CCc3c(n(C(=O)OC(C)(C)C)c4ccc(OCc5ccc(B(O)O)cc5)cc34)C21` (stereo not given), the results for the half-maximal inhibitory concentration (IC50) with HCT-116 (setting [5]), in the test on A549 (setting [6]) and in the test with MCF7 (setting [7]) were 4910 nM, 2130 nM and 2390 nM, respectively.
Regarding `CC[C@@]1(O)C(=O)OCc2c1cc1n(c2=O)Cc2cc3ccccc3nc2-1` [CAMPTOTHECIN], the IC50 in the test on HCT-116 (setting [5]) was 9 nM; in the test on A549 (setting [6]), 39 nM; in the test on MCF7 (setting [7]), 84 nM.
With `CN1c2ccc(F)cc2C(=O)N2CCc3c([nH]c4ccc(B(O)O)cc34)C21` (stereo not given), the inhibition entry in test [1] is “Active”. The IC50 in the test with HCT-116 (setting [5]) is 63 nM; with A549 (setting [6]), 40 nM; in the test with MCF7 (setting [7]), 94 nM.
For `CN1c2ccc(F)cc2C(=O)N2CCc3c([nH]c4ccc(OCc5ccc(B6OC(C)(C)C(C)(C)O6)cc5)cc34)C21` (stereo not given), the half-maximal inhibitory concentration (IC50) with HCT-116 (setting [5]) amounted to 150 nM; with A549 (setting [6]), 120 nM; in the test with MCF7 (setting [7]), 97 nM.
